Experimental data: ChEMBL document CHEMBL1165946, “Development of antiproliferative phenylmaleimides that activate the unfolded protein response” (Bioorg Med Chem, 2010)
Active and inactive are the calls of the source. The calls are words filed in the database; no cut-off is given here.

Assays:
[1] = Cytotoxicity against human Hep3B cells after 48 hrs by alamar blue assay; assay type: functional, cell-based, Hep 3B2
Summary of the method: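 HEP3B cells in EMEM with 10% heat-inactivated FBS, 2 mmol/L L-glutamine, penicillin/streptomycin, 37 °C, 5% CO2, used in exponential growth. Exposed 48 h to 1.6–50 µM of each analog. Alamar blue then added for a further 6 h at 37 °C and fluorescence read. Growth given as % treated/control; IC50 is the concentration giving 50% reduction of cell number versus untreated controls.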

[2] = Upregulation of unfolded protein response-related HSPA1A gene expression in human Hep3B cells at 10 uM after 1 hr by RT-PCR analysis relative to control; assay type: functional, cell-based; settings: Hep 3B2
Summary of the method: (§1)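 HEP3B cells treated 1 h with 10 µM analogue, compared with untreated cells. Gene expression measured by real-time PCR with SYBR chemistry and gene-specific primer pairs, triplicate wells, GAPDH as endogenous control. Analysed by the comparative Ct method and expressed as fold induction over untreated control (n = 3, SD). Significance set at p <0.05.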

[3] = Upregulation of unfolded protein response-related DDIT3 gene expression in human Hep3B cells at 10 uM after 1 hr by RT-PCR analysis relative to control; assay type: functional, cell-based; settings: Hep 3B2; summary of the method: as §1
[4] = Upregulation of unfolded protein response-related ATF4 gene expression in human Hep3B cells at 10 uM after 1 hr by RT-PCR analysis relative to control; assay type: functional, cell-based; settings: Hep 3B2; summary of the method: as §1
[5] = biological target: T1, Eukaryotic translation initiation factor 2-alpha kinase 3 (Homo sapiens) (UniProt Q9NZJ5); experiment: Induction of PERK-mediated phosphorylation of eIF2alpha in human Hep3B cells at 2 to 10 uM after 1 to 6 hrs by Western blot analysis; assay type: cell-based; settings: Hep 3B2
T1 sequence (whole entry): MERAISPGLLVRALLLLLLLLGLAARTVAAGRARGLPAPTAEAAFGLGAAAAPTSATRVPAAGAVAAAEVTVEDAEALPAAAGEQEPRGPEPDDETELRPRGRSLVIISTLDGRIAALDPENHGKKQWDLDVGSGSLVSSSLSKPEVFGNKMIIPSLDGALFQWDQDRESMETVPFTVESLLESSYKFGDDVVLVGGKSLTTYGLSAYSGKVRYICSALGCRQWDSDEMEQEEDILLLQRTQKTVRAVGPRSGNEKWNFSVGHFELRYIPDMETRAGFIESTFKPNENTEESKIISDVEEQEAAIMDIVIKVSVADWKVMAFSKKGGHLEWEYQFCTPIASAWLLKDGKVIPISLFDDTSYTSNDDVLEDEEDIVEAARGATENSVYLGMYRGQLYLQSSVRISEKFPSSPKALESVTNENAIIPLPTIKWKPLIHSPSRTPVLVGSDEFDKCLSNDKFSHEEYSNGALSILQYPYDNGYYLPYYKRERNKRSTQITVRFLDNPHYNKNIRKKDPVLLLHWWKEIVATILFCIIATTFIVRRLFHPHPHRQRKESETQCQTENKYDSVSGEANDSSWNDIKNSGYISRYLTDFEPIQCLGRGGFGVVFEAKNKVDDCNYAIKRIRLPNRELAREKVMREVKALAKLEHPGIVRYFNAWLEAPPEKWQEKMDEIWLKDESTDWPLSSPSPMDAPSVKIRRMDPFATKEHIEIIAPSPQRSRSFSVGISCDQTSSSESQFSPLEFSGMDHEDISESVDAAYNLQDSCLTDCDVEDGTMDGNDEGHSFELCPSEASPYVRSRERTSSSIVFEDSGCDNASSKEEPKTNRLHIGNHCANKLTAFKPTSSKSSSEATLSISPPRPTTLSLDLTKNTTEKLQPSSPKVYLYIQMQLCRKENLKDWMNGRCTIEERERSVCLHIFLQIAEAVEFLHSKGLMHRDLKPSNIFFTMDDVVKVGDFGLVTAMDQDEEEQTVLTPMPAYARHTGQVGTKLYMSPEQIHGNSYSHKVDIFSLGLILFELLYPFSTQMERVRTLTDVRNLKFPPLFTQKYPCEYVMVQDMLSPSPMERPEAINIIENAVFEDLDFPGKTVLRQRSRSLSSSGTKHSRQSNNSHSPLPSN

[6] = Upregulation of unfolded protein response-related GADD34 gene expression in human Hep3B cells at 10 uM after 1 hr by RT-PCR analysis; assay type: functional, cell-based; settings: Hep 3B2; summary of the method: as §1
[7] = Upregulation of unfolded protein response-related TRIB3 gene expression in human Hep3B cells at 10 uM after 1 hr by RT-PCR analysis; assay type: functional, cell-based; settings: Hep 3B2; summary of the method: as §1
Hep 3B2 [8] = experiment: Effect on stress-inducible CDKN1A gene expression in human Hep3B cells at 1 to 50 uM after 1 hr by RT-PCR analysis; assay type: functional, cell-based
Hep 3B2 [9] = experiment: Effect on stress-inducible […] gene expression in human Hep3B cells at 1 to 50 uM after 1 hr by RT-PCR analysis; assay type: functional, cell-based
Hep 3B2 [10] = experiment: Effect on stress-inducible CHEK1 gene expression in human Hep3B cells at 1 to 50 uM after 1 hr by RT-PCR analysis; assay type: functional, cell-based
Hep 3B2 [11] = experiment: Effect on stress-inducible BRCA1 gene expression in human Hep3B cells at 1 to 50 uM after 1 hr by RT-PCR analysis; assay type: functional, cell-based
Hep 3B2 [12] = experiment: Effect on stress-inducible MDM2 gene expression in human Hep3B cells at 1 to 50 uM after 1 hr by RT-PCR analysis; assay type: functional, cell-based
Hep 3B2 [13] = experiment: Effect on stress-inducible GADD45B gene expression in human Hep3B cells at 1 to 50 uM after 1 hr by RT-PCR analysis; assay type: functional, cell-based
[14] = biological target: T1, Eukaryotic translation initiation factor 2-alpha kinase 3 (Homo sapiens); experiment: Induction of PERK-mediated phosphorylation of eIF2alpha in human Hep3B cells at 50 uM after 1 hr by Western blot analysis; assay type: cell-based; settings: Hep 3B2

Compound	IC50 [1] [µM]	other results
COc1cccc(N2C(=O)C(SCCO)=C(SCCO)C2=O)c1	9	
O=C1C(SCCO)=C(SCCO)C(=O)N1c1ccc2cc3ccccc3cc2c1	1.8	
COc1cc(OC)cc(N2C(=O)C(SCCO)=C(SCCO)C2=O)c1	9	
O=C1C(SCCO)=C(SCCO)C(=O)N1c1ccc(-c2ccc([N+](=O)[O-])cc2)cc1	4	fold change (FC) [2]: 17; fold change (FC) [3]: 2; fold change (FC) [4]: 2
O=C1C(SCCO)=C(SCCO)C(=O)N1c1ccc(OC(F)(F)F)cc1	4	
O=C1C(SCCO)=C(SCCO)C(=O)N1c1ccc(O)cc1	> 100	
O=C1C(SCCO)=C(SCCO)C(=O)N1c1ccc(F)cc1	9	
COc1ccc(N2C(=O)C(SCCO)=C(SCCO)C2=O)cc1	6	
O=C1C(SCCO)=C(SCCO)C(=O)N1c1ccccc1	70	fold change (FC) [3]: 2; fold change (FC) [4]: 2
COc1ccc(-c2ccc(N3C(=O)C(SCCO)=C(SCCO)C3=O)cc2)cc1	3	
CN(C)c1ccc(N2C(=O)C(SCCO)=C(SCCO)C2=O)cc1	9	
CC(=O)c1ccc(N2C(=O)C(SCCO)=C(SCCO)C2=O)cc1	10	
O=C1C(SCCO)=C(SCCO)C(=O)N1c1ccccc1I	9	
O=C1C(SCCO)=C(SCCO)C(=O)N1c1cccc2ccccc12	4	
O=C1C(SCCO)=C(SCCO)C(=O)N1c1ccc(Oc2ccccc2)cc1	> 100	fold change (FC) [3]: 2; fold change (FC) [4]: 2
O=C1C(SCCO)=C(SCCO)C(=O)N1CCc1cccc(Cl)c1	1	
O=C1C(SCCO)=C(SCCO)C(=O)N1Cc1ccccc1	5	
O=C1C(SCCO)=C(SCCO)C(=O)N1CCc1ccccc1	2	fold change (FC) [2]: 15.3; fold change (FC) [3]: 2; fold change (FC) [4]: 2
O=C1C(SCCO)=C(SCCO)C(=O)N1c1ccc(Cl)cc1	7	
Cc1cccc(N2C(=O)C(SCCO)=C(SCCO)C2=O)c1	7	
O=C1C(SCCO)=C(SCCO)C(=O)N1c1ccc2ccccc2c1	3.5	
Cc1cc(Cl)ccc1N1C(=O)C(SCCO)=C(SCCO)C1=O	8	
CC(=O)Nc1ccc(N2C(=O)C(SCCO)=C(SCCO)C2=O)cc1	> 100	fold change (FC) [3]: 2; fold change (FC) [4]: 2; Activity [5]: inactive
O=C1C(SCCO)=C(SCCO)C(=O)N1c1ccccc1F	9	
N#Cc1ccc(N2C(=O)C(SCCO)=C(SCCO)C2=O)cc1	9	
O=C1C(SCCO)=C(SCCO)C(=O)N1c1ccc(-c2ccccc2)cc1	0.7	Activity [6]: Active; Activity [7]: Active; Activity (Hep 3B2 [8]): inactive; Activity (Hep 3B2 [9]): inactive; Activity (Hep 3B2 [10]): inactive; Activity (Hep 3B2 [11]): inactive; Activity (Hep 3B2 [12]): inactive; Activity (Hep 3B2 [13]): inactive; Activity [5]: Active; Activity [14]: Toxic
O=C1C(SCCO)=C(SCCO)C(=O)N1Cc1cccc(Cl)c1	2.5	
Cc1ccccc1-c1ccc(N2C(=O)C(SCCO)=C(SCCO)C2=O)cc1C	10	fold change (FC) [3]: 2; fold change (FC) [4]: 2
CCOc1ccc(N2C(=O)C(SCCO)=C(SCCO)C2=O)cc1	6	
CCCCOc1ccc(N2C(=O)C(SCCO)=C(SCCO)C2=O)cc1	5	
